Assay results from ChEMBL document CHEMBL1145239 (Bioorg Med Chem Lett, 2005).

Molecular target: Dipeptidyl peptidase 4 (Rattus norvegicus, UniProt P14740)
Assay: Inhibitory concentration against rat dipeptidylpeptidase IV
Method in brief: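 DPP-IV activity in rat plasma (10-fold diluted) by fluorescence with Gly-Pro-MCA substrate (100 µmol/L solution added); buffer PBS with 0.003% Brij-35. Inhibitor at various concentrations, room temperature, 60 min. Inhibition relative to solvent control; IC50 by logistic analysis.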

Dipeptidyl peptidase 4, sequence (P14740 whole entry): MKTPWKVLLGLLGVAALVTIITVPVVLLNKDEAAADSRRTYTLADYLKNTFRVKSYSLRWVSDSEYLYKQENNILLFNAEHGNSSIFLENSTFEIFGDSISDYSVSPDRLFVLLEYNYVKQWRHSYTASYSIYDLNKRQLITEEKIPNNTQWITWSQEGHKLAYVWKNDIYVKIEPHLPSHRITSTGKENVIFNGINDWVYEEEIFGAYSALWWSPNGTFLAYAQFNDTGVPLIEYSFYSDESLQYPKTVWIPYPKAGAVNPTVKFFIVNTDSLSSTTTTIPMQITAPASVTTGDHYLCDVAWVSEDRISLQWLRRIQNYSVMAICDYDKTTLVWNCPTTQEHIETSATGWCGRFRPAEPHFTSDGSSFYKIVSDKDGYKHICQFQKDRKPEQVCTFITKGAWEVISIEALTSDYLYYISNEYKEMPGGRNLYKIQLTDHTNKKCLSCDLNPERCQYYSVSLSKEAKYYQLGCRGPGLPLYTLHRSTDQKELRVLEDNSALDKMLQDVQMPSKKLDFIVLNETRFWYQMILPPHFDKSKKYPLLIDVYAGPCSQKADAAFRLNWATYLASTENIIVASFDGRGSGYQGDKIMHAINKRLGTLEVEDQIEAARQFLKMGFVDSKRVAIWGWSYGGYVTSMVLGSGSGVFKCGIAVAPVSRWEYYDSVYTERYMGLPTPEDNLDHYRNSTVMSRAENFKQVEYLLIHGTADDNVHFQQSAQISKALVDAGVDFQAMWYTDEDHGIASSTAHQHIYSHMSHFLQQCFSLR

N#C[C@@H]1CCCN1C(=O)[C@@H]1C[C@H](N)CN1
IC50: 9.1 nM

N#C[C@@H]1CCCN1C(=O)[C@@H]1C[C@H](NC(=O)Nc2ccccc2)CN1
IC50: 1.1 nM

N#C[C@@H]1CCCN1C(=O)[C@@H]1C[C@H](NC(=O)c2ccccc2)CN1
IC50: 3.8 nM

N#Cc1ccc(N[C@@H]2CN[C@H](C(=O)N3CCC[C@H]3C#N)C2)cc1
IC50: 0.26 nM

N#C[C@@H]1CCCN1C(=O)[C@@H]1C[C@H](NCc2ccccc2)CN1
IC50: 3 nM

N#C[C@@H]1CCCN1C(=O)[C@@H]1C[C@H](NC2CCCCC2)CN1
IC50: 3.6 nM

N#Cc1ccc(N[C@@H]2CN[C@H](C(=O)N3CCC[C@H]3C#N)C2)cc1C#N
IC50: 0.17 nM

N#C[C@@H]1CCCN1C(=O)[C@@H]1C[C@H](NS(=O)(=O)c2ccccc2)CN1
IC50: 3.9 nM

COc1ccc(N[C@@H]2CN[C@H](C(=O)N3CCC[C@H]3C#N)C2)cc1
IC50: 0.28 nM

COc1ccc(N[C@@H]2CN[C@H](C(=O)N3CCC[C@H]3C#N)C2)cc1OC
IC50: 0.24 nM

N#C[C@@H]1CCCN1C(=O)[C@@H]1C[C@H](NCCc2ccccc2)CN1
IC50: 1.5 nM
